Screens: PubChem, several laboratories
eIF4H inh = inhibitors of RNA binding by human eIF4H. Q15056. eIF4H fluorescence polarization binding assay. inhibition, % at 35 µM. actives 0.94% (n = 290,000). AID 2012;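 note: calls also rest on retests at 20 µM and on dose response follow-up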
PABP1 MLLE inh = blocks PAM2 peptide binding to the PABP1 MLLE domain; inhibition, % at 20 µM; GST-MLLE / FITC-PAM2 fluorescence polarization; actives 0.36% (n = 360,000); AID 588489; P11940; in the data active = inhibition above about 35%, passing the limit was not always enough;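 note: plate controls were DMSO wells with GST-MLLE for no effect and wells lacking GST-MLLE protein for full effect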
PABP polyA inh = PABP-poly(A) binding inhibition; P11940; PABP-poly(A) RNA binding, fluorescence polarization; calls only at 35 µM; actives 1% (n = 290,000);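 note: calls also rest on retests at 20 µM and on dose response follow-up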
eIF4E 4G PPI = blocks eIF4E binding to eIF4G | P63073+Q04637 | TR-FRET eIF4E-eIF4GI(517-606) binding, 2 h | inhibition, % at 21.7 µM | actives 0.37% (n = 220,000);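 active = inhibition above about 30%, limit read from the data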;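 note: 0% = full FRET control wells and 100% = background wells lacking eIF4GI fragment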
HCV core dimer = HCV core protein dimerization inhibition; TR-FRET GST/Flag-core106 dimerization, 1536-well; inhibition, % at 5 µM; actives 0.33% (n = 300,000); AID 1899;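 active = inhibition above the mean of all tested compounds plus 3 SD, set per screening campaign, cut at about 45% in these data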
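System: GST/Flag-tagged HCV core106 proteins. Incubation: compound-protein-antibody incubation 4 h at 22.5 °C. Technique: HTRF with 340 nm excitation, 617/671 nm emission. Medium: KF-containing HEPES buffer, pH 7.45, DTT, CHAPS, BSA. Read-out: inhibition (%) from 671 over 617 nm ratio. Also added: Eu(K)-anti-GST 90 ng/mL plus XL665-anti-Flag 1 µg/mL.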
SUMO HTRF inh = inhibitors of human SUMOylation (UBC9); P63279; HTRF SUMOylation assay, SAE1/SAE2 + UBC9, in vitro; inhibition, % at 35 µM; actives 0.36% (n = 290,000); AID 2006; in the data active = inhibition above about 50%, passing the limit was not always enough; inconclusive = no clear call, values can overlap the other calls
Target sequence (P63279 whole entry, looked up): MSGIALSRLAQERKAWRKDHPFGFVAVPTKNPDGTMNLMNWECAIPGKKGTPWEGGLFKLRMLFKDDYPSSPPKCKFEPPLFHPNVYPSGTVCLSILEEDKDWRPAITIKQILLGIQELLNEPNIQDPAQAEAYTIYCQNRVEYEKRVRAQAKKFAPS
* = called active by the depositor; i = inactive; ? = inconclusive; . = no result given; + = active, no number; [ ] = remark or other dose. Most compounds without a hit are left out; they make up all but 1.8% or so of the library. Unless noted, the rule behind the calls is not given here.

SMILES	eIF4H inh	PABP1 MLLE inh	PABP polyA inh	eIF4E 4G PPI	HCV core dimer	SUMO HTRF inh
Cc1c(Cl)cccc1NC(=S)NNc1ncc(C(F)(F)F)cc1Cl	12	36*	i	5	-5	-17
CCC(=O)c1ccc(/C=C/c2nc3ccccc3n2C)o1	70	1	i	-5	13	62*
CCN(CC)c1ccc(-c2n[nH]c(=S)n2-c2ccccc2)cc1	3.4*	5	i	-3	7	2
CC1CC(C)CN(S(=O)(=O)c2ccc(NC(=O)c3ccc(=O)[nH]c3)cc2)C1 (stereo not drawn)	.	-17	.	.	.	.
S=C(Nc1ccc(N2CCOCC2)cc1)Nc1ccc2snnc2c1	-6	20	i	3	1	16
COc1cccc(-c2nnn(CC(=O)N(C3CCCCC3)C3CCS(=O)(=O)C3)n2)c1 (stereo not drawn)	.	-6	.	.	.	.
Cc1ccc(S(=O)(=O)C(C#N)c2nc3ccccc3nc2N2CC(C)OC(C)C2)cc1C (stereo not drawn)	85*	11	+	4	12	84
COc1cc(C2Nc3cccc4cccc(c34)N2)cc(OC)c1O	86	17	i	14	45	43
Cc1c2ccccc2nc2ccccc12	.	5	.	.	-8	.
C/C=C(\C)C(=O)Nc1cccc(C2=NOC3(C2)C[C@@H](C(N)=O)N(C(=O)/C(C)=C/C)C3)c1 (stereo partly drawn)	-8	7	i	96*	8	20
Cc1ccc(SCCN2CCC(C(C)(C)C)CCC2=O)cc1 (stereo not drawn)	6	0	i	.	-5	-5
O=C(CN1C(=O)c2ccccc2S1(=O)=O)Nc1ncc(Cl)cc1Cl	.	49*	.	.	.	.
O=C(COC(=O)c1cncc(Br)c1)NCc1ccc(F)cc1	10	-4	?	2	3	9
CCC(=O)NC(=S)Nc1ccc(NC(=O)c2ccc([N+](=O)[O-])cc2)cc1	-6	13	i	56*[fluorescence artefact?]	15	18
CN=C1NN=C(c2cc(C)n(-c3ccc(Cl)cc3)c2C)CS1	-7	-24	i	3	65*	21
O=C(O)c1cc(S(=O)(=O)O)cc(Nc2c3ccccc3nc3ccccc23)c1O	98*	7	+	.	-16	44
CCC(=O)N1CCc2nc(-c3ccccc3)sc2C1	2	-11	i	.	1	1
O=C1NC(c2ccc(Br)cc2)Nc2sc3c(c21)CCC3 (stereo not drawn)	103*	-4	+	8	11	5
O=C(O)C[C@@H]1C(=O)O[C@@H]2C(COC(=O)c3cc(O)c(O)c(O)c3)O[C@@H](OC(=O)c3cc(O)c(O)c(O)c3)[C@@H](OC(=O)c3cc(O)c(O)c4c3[C@H]1[C@H](O)C(=O)O4)[C@H]2OC(=O)c1cc(O)c(O)c(O)c1 (stereo partly drawn)	87*	.	+	38*	.	?
COc1cc(S(=O)(=O)N2CCN(Cc3ccc4c(c3)OCO4)CC2)ccc1NC(C)=O	.	-61	.	.	.	.
Cn1c(=O)c2ncn(CC(=O)NC3CCCCCC3)c2n(C)c1=O	-6	-112	+	0	-10	18
CCOC(=O)c1cc(CC)sc1NC(=O)CN1C(=O)C(=O)N(CC(C)C)C1=O	.	-1	.	.	0	.
Cc1ccc(SCC(=O)OCC(=O)NC(C)c2ccc(F)cc2)cc1 (stereo not drawn)	.	12	.	.	.	.
CCc1c(C)sc(NC(=O)C2CCCCC2C(=O)O)c1C(N)=O (stereo not drawn)	27	31	i	55*	1	15
CC1=CC2=NC(=O)/C(=C/c3cccn3Cc3ccccc3)C(=N)N2O1	-4	-8	i	-2	3	1
SMILES	eIF4H inh	PABP1 MLLE inh	PABP polyA inh	eIF4E 4G PPI	HCV core dimer	SUMO HTRF inh
CN1CCCCc2c1[nH]c1ccccc1c2=O	59*	15	+	3	-2	17
CCCCn1c(O)c(/C=C/C=C/C=Nc2ccccc2)sc1=S	54*	-68	i	-5	63*	28
COc1ccc(N(CC(=O)NCCSCc2ccco2)S(=O)(=O)c2ccccc2)cc1	-7	7	i	-1	-1	5
NC(N)=Nc1cc2ccccc2c2ccccc12	2	.	i	-3	-4	86*
COC(=O)[C@H](CCSC)NC(=O)Cn1cnc(C(=O)Nc2ccc(C)c(C)c2)n1	.	-3	.	.	.	.
CCn1c(C)cc(=S)c2ccccc21	0	40*	i	14	7	11
O=C(CSc1ccc2nnc(-c3ccccn3)n2n1)Nc1cccc(F)c1	-4	2	i	.	1	17
CN1CCN(S(=O)(=O)c2ccc(N3CCc4ccccc4C3)nc2)CC1	-15	-11	i	1	-1	22
